Assay results collected from several papers.
Each line is one published result; the experiments were not run side by side.

C[C@@]1(c2cc(NC(=O)c3ccc(C#N)cn3)ccc2F)C=CSC(N)=N1 — Vd/F (human, plasma; oral, 10 mg, single dose): 210 L
CC(C)(C)c1ccc(O)c(CN(Cc2cc(C(C)(C)C)ccc2O)C2CCC(NC(N)=O)CC2)c1 (centres unmarked) — Cmax (male C57BL/6 mouse, brain; intraperitoneal, 10 mg/kg, single dose): 1070 ng/g
COc1cc(C(=O)NC2CCN(C)CC2)c(F)cc1Nc1ncc(C(F)(F)F)c(Oc2cccc3c2C(=O)N(C)C3)n1 — Vd/F (human, plasma; oral, 25 mg, single dose, patients): 331 L
CC(C)(Sc1ccncc1-c1ccc(C#N)c2ccccc12)C(=O)O — Vd/F (male human, plasma; oral, 40 mg, single dose, fasted, healthy volunteers): 280 L
C=CC(=O)N1CC2CC(n3nc(-c4ccc(C(=O)Nc5ccccn5)cc4)c4c(N)ncnc43)CC2C1 (centres unmarked) — Cmax (SCID mouse, plasma; oral, 1 mg/kg): 61.8 ng/mL
CCNCCCNC/C=C\CNCCCNCC — Vd (human, plasma; intravenous, 200 mg, patients, infusion): 0.56 L/kg
Cc1cc(Nc2cc(N3CCN(C)CC3)nc(/C=C/c3ccccc3)n2)n[nH]1 — Vd/F (human, plasma; oral, 200 mg/m², multiple doses, patients): 907 L
COc1ccc([C@@H]2CN(C(=O)[C@@H](O)CO)C[C@@]2(C)[C@@H](C)O)cc1OC1CN(c2ccc(C)cn2)C1 — Vd/F (human, plasma; oral, 5 mg, single dose, healthy volunteers): 46.4 L
